# High-throughput results: PubChem, several laboratories
# This is a sample that favours compounds with a hit; in the whole collection about 2.2% have one here.
# Mot1-301 SUMO = yeast Mot1-301 growth rescue at high temperature, primary screen, SUMOylation pathway inhibitor project, S. cerevisiae, ATP luminescence, 38.5C; 320,000 tested, 1% active; growth rescue, % at 18.8 µM; S. cerevisiae Mot1-301 growth rescue; percent above DMSO median, 100 means doubled; AID 2716, 2010;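 active = every valid replicate shows activation above 250% relative to neutral control wells; inactive = the rest, any valid replicate at or below 250%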;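 also: OY570 slx delta 5 strain wells were the positive control but not used for scaling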
# Cneo AK release = Cryptococcus neoformans cell lysis inducers, primary screen, AK release luminescence, single concentration; C. neoformans lysis, adenylate kinase release luminescence, 4 h; normalised: neutral wells 0, clomiphene wells 100; lysis activity, % at 15 µM; 360,000 tested, 0.2% active;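 active = mean lysis activity across replicates of at least 80%, whatever share of replicates individually reach that level; inactive = mean lysis activity below 80%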
#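 Test system: log-phase Cryptococcus neoformans yeast cells; Quantity: yeast cell density of 5 × 10^6 cells/mL; Buffer or medium: YPD; Doses: single compound concentration per well; Timing: 4 h at 37 °C static, read 1 h later; Measured by: AK luminescence; Read-out basis: lysis from increased AK signal; Control set: Clomiphene as positive control.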
# Yeast superoxide = reduction of superoxide in aged yeast, primary screen, HTS. S. cerevisiae aged cells, superoxide DHE fluorescence; hits give low values. superoxide response (% of plate mean), % at 10 µM. 330,000 tested, 0.18% active. AID 2690, 2010;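 active = superoxide response under a set limit, about three screen SD below normal, cut at about 65% in these data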;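 also: yeast aged for seven days with compound at 30 °C before DHE staining; 100% = average MFI of all compound-treated wells on the plate with controls excluded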
# rRNA inh HTS = reduced GFP signal of wild-type E. coli, primary screen, bacterial rRNA inhibitor project, GFP/RFP fluorescence, OD600, single point; 350,000 tested, 1.6% active; GFP signal change (wild-type ribosome), % (test concentration not listed); E. coli WT GFP vs humanized-ribosome RFP mutants, 24 h; hits give low values; DMSO median 0, no signal -100;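 active = significant combined selectivity score with lowered wild-type GFP, culture density cut under 30%, mutant RFP and density less affected; inactive = any of these conditions unmet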
# PglD DTNB = C. jejuni PglD acetyltransferase inhibitors, primary screen, biochemical, DTNB colorimetric, single point. purified PglD enzyme, DTNB colorimetric CoA detection. inhibition, % at 12.5 µM. 360,000 tested, 0.098% active. AID 602405, 2012; in the data active = inhibition above about 16%, passing the limit was not always enough
# Yeast Mot1 SUMO = growth restoration of Mot1-301 yeast on galactose, dose response, SUMO pathway inhibitor project, whole organism, S. cerevisiae, ATP luminescence, cherry-picked samples. shares compounds with Mot1-301 SUMO. S. cerevisiae Mot1-301 galactose growth, 24 h; -100 = growth of slx-deleted rescue strain. growth activity, percent, % at 42 µM. 2,300 tested, under 10 active;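 active = Signal drops as the depositor expects, and the fitted half-maximal dose is no more than ten times the top valid tested dose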;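 also: more negative values mean stronger growth rescue toward the control strain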
# The depositor's hits bear a star; · = no result given; + = active, no number; ! = not confirmed by another sample.
SMILES,Mot1-301 SUMO,Cneo AK release,Yeast superoxide,rRNA inh HTS,PglD DTNB,Yeast Mot1 SUMO
COc1ccc(CCNC(=O)c2cc(-c3ccco3)on2)cc1OC,566*,0,111,-15,2,-1
COC(=O)[C@@]1(CCS(=O)(=O)c2ccccc2)N=C(c2ccc(OCCCO)cc2)O[C@H]1c1ccccc1CN=[N+]=[N-],·,·,·,·,-1,·
O=C1Nc2ccccc2/C1=C/c1ccc([N+](=O)[O-])cc1,477*,·,91,-2,·,0
C[C@@H]1CCCCO[C@@H](CN(C)C(=O)CCC(F)(F)F)[C@H](C)CN([C@H](C)CO)C(=O)c2cc(NC(=O)c3ccncc3)ccc2O1,·,·,·,0,·,·
O=C(NC1CCCCCC1)C1CCN(S(=O)(=O)c2cccc3cccnc23)CC1,561*,0,97,9,-2,1
COc1ccc(NC(=O)COc2cc(C)cc(C)c2)cc1S(=O)(=O)N1CCCCC1,530*,5,98,-3,-1,1
CC(=O)Nc1cccc(OCC(=O)NS(=O)(=O)c2ccc(C)cc2)c1,846*,·,117,17,·,-1
O=C(C[C@@H]1C=C[C@H](NC(=O)Nc2ccc(F)cc2)[C@@H](CO)O1)NCc1cccc(F)c1,·,1,·,1,2,·
NNc1nc2sc3c(c2c(=O)n1-c1ccccc1)CCCC3,639*,·,108,-17,·,0
CCCC(C)C(=O)Nc1ccc(S(N)(=O)=O)cc1 (stereo not given),11,·,103,5,·,·
c1ccc(C(c2ccccc2)N2CCN(C(c3ccccn3)c3nnnn3C3CCCC3)CC2)cc1 (stereo not given),+,·,92,·,·,0
C[C@]12CS(=O)(=O)C[C@H]1SC(=S)N2c1ccccc1,-6,·,103,31,·,·
COc1ccc(C(=O)Nc2ccccc2C(=O)NCCN2CCOCC2)cc1,10,-2,99,3,3,·
O=C(O)c1cc([N+](=O)[O-])ccc1NCCO,-8,·,98,·,·,·
CCC(OCC(O)CN1CCCCC1)c1ccccc1 (stereo not given),15,-3,87,20,6,·
O=C(CC(c1ccccc1)c1ccccc1O)NCCN1CCOCC1 (stereo not given),428*,·,108,·,·,1
COc1ccc(C(=O)Nn2c(SCC(=O)NCc3ccccc3)nc3ccccc3c2=O)cc1,+,-6,112,·,-4,0
COC(=O)[C@]12CCCCC=C1N(Cc1ccccc1)C(=O)[C@H](CC(=O)N1CCCC1)C2,·,·,·,-2,·,·
CC(=O)Nc1ccc(CN2CCCC(CO)(Cc3cccc(Cl)c3)C2)cc1 (stereo not given),+,-2,105,-1,-3,0
COc1cccc(S(=O)(=O)N[C@H]2CC[C@H](CCn3cc(-c4ccccc4)nn3)O[C@@H]2CO)c1,·,-4,·,-3,3,·
CCN1CCCC(NC(=O)c2scc3c2CCCC3)C1 (stereo not given),659*,1,102,2,·,0
CC(=O)c1c(Nc2cccc(F)c2)oc(C)cc1=O,952*,-4,89,-1,3,0
CSc1ccccc1OCc1cc(C(=O)N2CCCC2c2nonc2C)no1 (stereo not given),6,1,88,3,0,·
CCOC(=O)C1=C[C@]2(CC)CCCN3CCc4c(n1c1ccccc41)[C@@H]32,617*!,-3,94,·,-1,0
Cc1cc(NS(=O)(=O)c2ccc(NC(=O)/C=C/c3ccccc3)cc2)nc(C)n1,-16,-3,118,4,-5,·
